In general, pEC50 refers to the negative decadic logarithm of the EC50, by convention in mol/L. A word on the AUC: it is the area under the concentration-time curve, a measure of exposure. A low value points to low exposure. The clearance is a measure of how efficiently the substance is removed, as volume per time. Higher therefore signals efficient removal. As a reminder, the MRT is a mean duration of stay, worked out from the concentration-time curve.

Results on two compounds are retold here after ChEMBL document CHEMBL4014341, “Discovery of a Human Neuromedin U Receptor 1-Selective Hexapeptide Agonist with Enhanced Serum Stability” (J Med Chem, 2017).

The target of one data set is T1, Neuromedin-U receptor 1 (Homo sapiens, UniProt Q9HB89).
T1 sequence (Q9HB89 whole entry): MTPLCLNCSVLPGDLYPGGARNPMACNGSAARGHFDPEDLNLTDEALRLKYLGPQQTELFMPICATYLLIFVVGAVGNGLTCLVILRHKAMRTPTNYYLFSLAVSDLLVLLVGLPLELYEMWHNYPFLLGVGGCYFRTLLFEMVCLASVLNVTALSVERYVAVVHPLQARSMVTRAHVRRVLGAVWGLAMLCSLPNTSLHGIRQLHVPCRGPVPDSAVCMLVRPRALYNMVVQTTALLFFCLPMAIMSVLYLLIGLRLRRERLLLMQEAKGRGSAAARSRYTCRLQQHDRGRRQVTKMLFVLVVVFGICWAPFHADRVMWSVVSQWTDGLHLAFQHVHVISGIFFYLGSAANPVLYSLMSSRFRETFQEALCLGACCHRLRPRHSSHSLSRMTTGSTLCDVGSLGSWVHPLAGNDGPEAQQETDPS
Briefly: Agonist activity at human NMUR1 expressed in CHO cells assessed as induction of Ca2+ flux after 18 hrs by Fluo-4 AM dye based FLIPR assay. In kind it is functional, cell-based. Put shortly:
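CHO cells stably expressing human NMUR1 or NMUR2 were seeded at 2.0 × 10^4/well. After 18 h they were loaded 40 min with 4 μM Fluo-4 AM in HBSS/10 mM HEPES/2.5 mM probenecid pH 7.4 with 1% FCS, then washed. Peptides in buffer with 0.05% BSA/0.001% Triton X-100 were tested at 10−12−10−6 M in triplicate. Calcium flux was read by FLIPR from the maximal value, and EC50 was obtained by curve fitting.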

The target in data set [1] is T2, Neuromedin-U receptor 1 (Homo sapiens) (UniProt Q9HB89).
T2 sequence (whole entry): T1 sequence (Q9HB89 whole entry)
The experiment in a line: Agonist activity at human NMUR1 expressed in CHO cells assessed as induction of Ca2+ flux at 0.1 to 10 nM after 18 hrs by Fluo-4 AM dye based FLIPR assay relative to NMU. In kind it is functional, cell-based. Put shortly: (§1)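 Human NMUR1 or NMUR2 stably expressed in CHO cells was assayed by Fluo-4 AM (4 μM, 40 min) FLIPR calcium flux, with cells seeded 18 h before. Peptides were tested at single concentrations of 0.1, 10 or 100 nM. Maximal response is expressed as % of hNMU at 1000 nM (=100%).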
On the technique in general: Calcium assays in cells follow changes in intracellular calcium, usually with a dye or a luminescent sensor.

Data set [2] has as its target Neuromedin-U receptor 2 (Homo sapiens) (UniProt Q9GZQ4). The experiment in a line: Agonist activity at human NMUR2 expressed in CHO cells assessed as induction of Ca2+ flux at 0.1 to 10 nM after 18 hrs by Fluo-4 AM dye based FLIPR assay relative to NMU. The format is functional, cell-based. Put shortly: as §1
A short description of data set [3]: AUC in Wistar rat at 1 mg, iv up to 240 mins by LC/MS analysis. The format is ADME, organism-based. Also on record: dose 1 mg, time < 4 hr, route intravenous. Conditions: in vivo.
Data set [4] in a line: Clearance in Wistar rat at 1 mg, iv up to 240 mins by LC/MS analysis. The format is ADME, organism-based. The note with it: in vivo.
Data set [5] is described as follows: MRT in Wistar rat at 1 mg, iv by LC/MS analysis. In kind it is ADME, organism-based. Conditions: in vivo.

pEC50: −log10 of the molar value. The source made the active and inactive calls. The calls are words filed in the database; no cut-off is given here. Square brackets hold non-standard residues; d marks the D form. Peptide text beside a SMILES is read from it. * marks the point of attachment. Phe(4-F) = N[C@@H](Cc1ccc(F)cc1)C(=O)O; Acetyl(2-thienyl) = O=C(Cc1cccs1)*

Chain of Neuromedin-U receptor 2 (Homo sapiens) (Q9GZQ4 whole entry): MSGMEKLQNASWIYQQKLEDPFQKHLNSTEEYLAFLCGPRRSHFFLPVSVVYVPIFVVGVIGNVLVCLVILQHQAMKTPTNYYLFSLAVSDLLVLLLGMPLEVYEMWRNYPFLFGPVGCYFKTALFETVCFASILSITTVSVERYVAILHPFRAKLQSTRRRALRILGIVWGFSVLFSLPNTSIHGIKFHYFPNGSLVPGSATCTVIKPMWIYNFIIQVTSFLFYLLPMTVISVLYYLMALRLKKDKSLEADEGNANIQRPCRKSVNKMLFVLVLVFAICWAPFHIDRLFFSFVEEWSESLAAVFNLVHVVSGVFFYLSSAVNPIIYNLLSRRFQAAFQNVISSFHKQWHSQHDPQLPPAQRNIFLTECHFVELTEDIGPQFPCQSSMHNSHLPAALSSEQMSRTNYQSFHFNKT

As for `CC(C)C[C@H](NC(=O)[C@H](Cc1ccccc1)NC(=O)[C@H](Cc1ccc(O)cc1)NC(=O)CNC(=O)[C@H](CCCNC(=N)N)NC(=O)[C@H](CO)NC(=O)[C@H](CCC(N)=O)NC(=O)[C@H](CO)NC(=O)[C@H](C)NC(=O)[C@H](Cc1ccccc1)NC(=O)[C@@H]1CCCN1C(=O)[C@H](CO)NC(=O)[C@H](CCC(N)=O)NC(=O)[C@H](Cc1ccccc1)NC(=O)[C@H](CCC(=O)O)NC(=O)[C@H](CCC(=O)O)NC(=O)[C@H](CC(=O)O)NC(=O)[C@@H](NC(=O)[C@H](CCCNC(=N)N)NC(=O)[C@@H](N)Cc1ccccc1)C(C)C)C(=O)N[C@@H](Cc1ccccc1)C(=O)N[C@@H](CCCNC(=N)N)C(=O)N1CCC[C@H]1C(=O)N[C@@H](CCCNC(=N)N)C(=O)N[C@@H](CC(N)=O)C(N)=O` (H-FRVDEEFQSPFASQSRGYFLFRPRN-NH2), the pEC50 on Neuromedin-U receptor 1 was 9.77.

For the compound `N=C(N)NCCC[C@H](NC(=O)[C@@H]1CCCN1C(=O)[C@H](CCCNC(=N)N)NC(=O)[C@H](Cc1ccc(F)cc1)NC(=O)[C@H](Cc1c[nH]c2ccccc12)NC(=O)Cc1cccs1)C(=O)N[C@@H](CC(N)=O)C(N)=O` ({Acetyl(2-thienyl)}-W[Phe(4-F)]RPRN-NH2), the outcome in data set [1] and in data set [2] was Active. Also, the AUC at 4 h in data set [3] was 5300 ng·h/mL. The clearance in data set [4] is 3.19 mL/min. Also, the MRT in data set [5] is 11.5 min.
